Variants at the floor of the assay were thinned out.
B1: tRNA (parent)
chain: GUUCCGUUGGCGUAAUGGUAACGCGUCUCCCUCCUAAGGAGAAGACUGCGGGUUCGAGUCCCGUACGGAACG

Variants of: B1
Test: yeast fitness relative to wild type (ratio to wild type); higher = fitter; tRNA-Arg(CCU), competitive growth, 37 C, YPD
Outline: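 Variants of the tRNA-Arg(CCU) gene were chemically synthesised with a 3% per-site mutation rate across 69 sites and placed at the native genomic locus in Saccharomyces cerevisiae. Six parallel replicates of the pooled strains were competed in YPD at 37°C for 24 hours, and gene amplicons from the start and end populations were read by 100-nucleotide paired-end sequencing. Darwinian fitness relative to wild type was derived from changes in genotype frequencies. Genotypes required ≥ 100 starting reads, and estimates < 0.5 were set to 0.5.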

| Variant | yeast fitness |
| --- | --- |
| GUUCCGUUGGUGUAAUGGUAACGCGUCUCCCUCCUAAGGAGAAGAUUGCGGGUUCGAGUCCCGUACGGAACG [C11U C46U] | 1 |
| GUUCCGUUGGUCUAAUGGUAACGCGUCUCCCUCCUAAGGAGAAGAAUGCGGGUUCGAGUCCCGUACGGAACG [C11U G12C C46A] | ≤ 0.5 |
| GUUCCGUUGGUGUAAUGCUAACCCGUCUCCCUCCUAAGGAGAAGACUGCGGGUUCGCGUCCCGUACGGAACG [C11U G18C G23C A57C] | ≤ 0.5 |
| GUUCCGUUGGUGUAAUGGUAACACGUCUCCCUCCUAAGGAGAAGACUGCGGGUUCGAGUGCAGUACGGAACG [C11U G23A C60G C62A] | ≤ 0.5 |
| GUUCCGUUGGUGUAAUGGUAACGCGUCUCCCUCCUAAGGAGAAGACUGCGGGUUCGAGUCACGUACAGAACG [C11U C61A G67A] | 0.53 |
| GUUCCGUUGGUCUAAUGGUAUCGCGUCUCCCACCUAAGGAGAAGACUGCGGGUUCGAGUCCCGUACGGAACG [C11U G12C A21U U32A] | 0.694 |
| GUUCCGUUGGUGUAAUGGUAACGCGUCUCCCUCCUAAGGAGAAGACUGCGGGUUCGAGUCAUCUACGGAUCG [C11U C61A C62U G63C A70U] | ≤ 0.5 |
| GUUCCGUUGGUGUAAUGGUAACCCGUCUCCCUCCUAAGGAGAAGACUGCGGGUUCGAAUCCCGUACGGAACG [C11U G23C G58A] | 0.669 |
| GUUCCGUUGGUGUAAUGGUAACCCGUCUCCCUCCUAAGGAGAAGACUGCGGGUUCGAGUCCCGUACGGAACG [C11U G23C] | 0.757 |
| GUUCCGUUGGUGUAAUCGUAACGCGUCUCCCUCCUAGGGAGAAGACUGCGGGUUCCAGUCACGUGGGGAACG [C11U G17C A37G G56C C61A A65G C66G] | ≤ 0.5 |
| GUUCCGUUGGUGUAAUGGUAACGCGUCUCCCUCCUAAGGAGAAGACUGCGGGUUCGAGUGCUGUACGCAACG [C11U C60G C62U G68C] | 0.505 |
| GUUCCGUUGGUGUAAUGGUAACGCAUCUCCCUCCUAAGGAGAGGACUGCGGGUUCGAGUCCCGUACGGAACG [C11U G25A A43G] | 0.592 |
| GUUCCGUUGGUGUAAUGGUAACGCGUCUCCCUCCUAAGGAGAAGACUGCGGGUUCGAGUACCGUACGGAACG [C11U C60A] | 0.631 |
| GUUCCGUUGGUGUAAUGGUAACGCGUCUCCCUCCUAAGGAGAAGACUGGGGGUUGGAGUCGCGUACGGAACG [C11U C49G C55G C61G] | ≤ 0.5 |
| GUUCCGUUGGUGUAAUGGUAACGCGUCUCCCUCCUAAGGAGAAGAUUGCGGGUUCCAGUCCCGUACGGUACG [C11U C46U G56C A69U] | ≤ 0.5 |
| GUUCCGUUGGUGUAAUGAUAACACGUCUCCCUCCUUAGGAGAAGACUCCGGGUUCGAGUCCCGUACGGAACG [C11U G18A G23A A36U G48C] | ≤ 0.5 |
| GUUCCGUUGGUGUAAUGGUAACGCGUCUCCCUCCUAAGGAGAAGACUGCGGGUUCGAGUCCUGUACGGACCG [C11U C62U A70C] | 0.698 |
| GUUCCGUUGGUGUAAUGCUAACGCGUCUCCCUCCUAAGCAGAAGACUGCGGGUUCGAGUCCCGUACGGAACG [C11U G18C G39C] | ≤ 0.5 |
| GUUCCGUUGGUGUAAUGGUAACGCGUCUCCCUCUUAAGGAGAAGACUGCGGGUUCGAGUCCCGUACGGAACG [C11U C34U] | 0.714 |

| Variant | yeast fitness |
| --- | --- |
| GUUCCGUUGGUGUAAUAGUAACGCGUCUCCCUCUUAAGGAGAAGACUGCGGGUUGGAGUCCCGUACGGAACG [C11U G17A C34U C55G] | ≤ 0.5 |
| GUUCCGUUGGUAUAAUGGUAACGUGUCUCCCUCCUAAGGAGAAGACCGCGGGUUCGAGUCCCGUACGGAACG [C11U G12A C24U U47C] | ≤ 0.5 |
| GUUCCGUUGGUGUAAUGGUAACGCGUCUCCCUCCUAAGGAGAAGAUUGCGGGUUCGAGUCCCGUACCGAACG [C11U C46U G67C] | 0.608 |
| GUUCCGUUGGUGUAAUCGUAUCGCGUCUCCCUCCUAAGGAGAAGACUGCGGGUUCGAGUCCCGUACGGAACG [C11U G17C A21U] | 0.541 |
| GUUCCGUUGGUGUAAUGGUAACGCGUCUCCCUCCUAAGGAGAAGACUGCGGGUUCGAGUCUCGUACGGAGCG [C11U C61U A70G] | 0.77 |
| GUUCCGUUGGUGUAAUCGUAACGCGUCUCCCUCCUAAGGAGAAGGCUGCGGGUUCGAGUCCCGUACGGAACG [C11U G17C A45G] | 0.586 |
| GUUCCGUUGGUGUAAUGGUAACGCGUCUCCCUCUUAAAGAGAACACUGCGGGUUCGAGUCCCGUAUGGAACG [C11U C34U G38A G44C C66U] | ≤ 0.5 |
| GUUCCGUUGGUGUAAUGGUAACGCGUCUCCCUCCUAAGGAGAAGACUGCGGGUUUGAGUCCCGUACGCAACG [C11U C55U G68C] | 0.537 |
| GUUCCGUUGGUGUAAUGGUAACGCGUCUCCCUCCUAAGGAGAAGACUGUGGGUUCGAGUCCCGUACGGAACG [C11U C49U] | 0.976 |
| GUUCCGUUGGUGUAAUGGUAACGCGUCUCCCUCCUAAGGAGAAGACUGAGGGUUCGAGUCCCGUACGGAACG [C11U C49A] | 0.724 |
| GUUCCGUUGGUGUAAUGGUAACGCGUCUCCCUCCUAAGGAGAAGACUGCGGGUUGGAGUCCCGUACGGCACG [C11U C55G A69C] | 0.509 |
| GUUCCGUUGGUGUAAUGGUAACGCGUCUCCCUCCUAAGGAGAAGAUUGUGGGUUCGAGUCCCGUACCGAACG [C11U C46U C49U G67C] | ≤ 0.5 |
| GUUCCGUUGGUGUAAUGAUAACGCGUCUCCCUCCUAAGGAGAUGACUGCGGGUUCGAGUCCCGUACGGAACG [C11U G18A A43U] | 0.533 |
| GUUCCGUUGGUGUAAUGGUAACGCGUCUCCCUCCUAAGGAGAAGACUGCGGGUUCGAGUCUCGUACGAAACG [C11U C61U G68A] | 0.615 |
| GUUCCGUUGGUGUAAUCGUACCGAGUCUCCCUCCUAAGGAAAAGAGUGCGGGUUCGAGUCACGUACGGAACG [C11U G17C A21C C24A G41A C46G C61A] | ≤ 0.5 |
| GUUCCGUUGGUGUAAUGGUAACGCGUCUCCCUCUUAAGGAGAAGACUACGGGUUCGAGUCCCGUACUGAACG [C11U C34U G48A G67U] | ≤ 0.5 |
| GUUCCGUUGGUGUAAUGGUAACGCGUCUCCCUCCUAAGGAGAAGACUGCGGGUUGGAGUCCCGUACGGAACG [C11U C55G] | 0.594 |
| GUUCCGUUGGUGUAAUGGUAACGCGUCUCCCUCCUAAGGAGAAGACUGCGGGUUACAGUCCCGUACCGAACG [C11U C55A G56C G67C] | ≤ 0.5 |
| GUUCCGUUGGUGUAAUGGUAACGCGUCUCCCUCCUAAGGAGAAGACUGCGGGUUGGAGUCCCGUACGGACCG [C11U C55G A70C] | 0.541 |
